From PubChem BioAssay
ARFGAP1 inhibitor = inhibits rat ARF GTPase activating protein 1 | Arfgap1-stimulated ARF1 GTP hydrolysis, GDP FP detection | Q62848 | 360,000 compounds, 0.26% hits | inhibition, % at 16.5 µM;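 active = inhibition above a per-plate limit, mean inhibition of low control wells plus 3 SD, cut at about 25% in these data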;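 note: 0% = DMSO wells with enzyme and 100% = wells lacking Arfgap1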
Target sequence (Q62848 1-136 limits assumed): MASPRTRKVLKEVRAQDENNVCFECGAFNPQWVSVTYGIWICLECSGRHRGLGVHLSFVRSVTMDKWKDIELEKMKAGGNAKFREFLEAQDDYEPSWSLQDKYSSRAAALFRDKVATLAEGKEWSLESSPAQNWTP
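Material: rat Arfgap1 catalytic domain, aa 1-136; also added: human ARF1(Δ1-17)-GTP substrate; compound dosing: one concentration, 16.5 µM, DMSO 1.26%; incubation: GTP hydrolysis reaction 2 h at 25 °C; measured by: Tracer-displacement fluorescence polarization with EDTA stop, 620/688 nm; evaluation: % inhibition from polarization; repeats: one replicate per compound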
Calb FLC = C. albicans growth modulation with fluconazole. C. albicans CaCi-2 + fluconazole, Alamar Blue growth, 48 h. growth inhibition, % (no concentration beside the values). 300,000 compounds, 0.57% hits. AID 1979;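 active = growth inhibition above about 58% in most replicates, limit read from the data, passing the limit was not always enough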;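 note: all wells also contain fluconazole at 8 µg/ml as a sub-toxic cotreatment; 0% = median of DMSO wells and 100% = median of geldanamycin control wells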
HGIII-sPLA2 inh = Blocks human group III sPLA2 activity. Q9NZ20. QFRET BODIPY PC-A2 liposome hydrolysis, fluorescence. inhibition, % at 12.2 µM. 370,000 compounds, 0.56% hits. AID 743126;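 active = inhibition above mean plus 3 SD of compounds lying within the high and low control bounds, cut at about 19% in these data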;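 note: 0% = median of test compound wells and 100% = no enzyme DMSO wells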
Target sequence (Q9NZ20 whole entry, looked up): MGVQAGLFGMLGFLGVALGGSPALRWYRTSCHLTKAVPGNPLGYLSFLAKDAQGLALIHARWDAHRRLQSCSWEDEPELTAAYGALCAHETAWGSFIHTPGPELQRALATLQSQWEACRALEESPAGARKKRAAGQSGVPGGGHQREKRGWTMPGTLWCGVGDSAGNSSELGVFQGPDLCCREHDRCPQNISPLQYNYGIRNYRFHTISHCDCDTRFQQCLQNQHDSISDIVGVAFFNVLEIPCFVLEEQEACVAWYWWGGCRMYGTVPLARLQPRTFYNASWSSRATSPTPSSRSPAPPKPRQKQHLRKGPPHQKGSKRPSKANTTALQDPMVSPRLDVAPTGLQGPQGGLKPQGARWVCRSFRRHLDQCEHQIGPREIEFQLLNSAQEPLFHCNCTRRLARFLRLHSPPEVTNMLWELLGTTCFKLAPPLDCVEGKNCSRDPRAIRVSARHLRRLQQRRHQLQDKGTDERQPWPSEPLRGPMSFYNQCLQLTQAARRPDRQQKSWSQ
ASAP1 GAP inh = blocks human ASAP1-stimulated Arf1 GTP hydrolysis; Q9ULH1; GDP FP detection; inhibition, % at 16.5 µM; 360,000 compounds, 0.19% hits; AID 624377; in the data active = inhibition above about 25%;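 note: 0% = vehicle with enzyme and substrate and 100% = no enzyme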
SKKanGAS inh = blocks kanamycin growth of S. pyogenes SKKanGAS strain | 300,000 compounds, 1.3% hits | BacTiter-Glo, 6 h | AID 1662 | inhibition, % at 7.5 µM;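 active = mean replicate score, as percent of positive control median, at least 50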;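 note: strain carries kanamycin resistance gene driven by streptokinase promoter and grows in 40 µg/ml kanamycin; loss of luminescence reflects streptokinase promoter inhibition or plain growth inhibition; 0% = median of DMSO wells and 100% = positive control at its reference dose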
hGIII sPLA2 conf = human GIII-sPLA2 inhibition, confirmation; recombinant hGIII-sPLA2, BODIPY PC-A2 QFRET fluorescence; 2,000 compounds, 34% hits; AID 743280; shares compounds with HGIII-sPLA2 inh; inhibition, % at 12.2 µM;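 active = mean inhibition across triplicates above the hit cutoff set in the earlier primary screen, cut at about 19% in these data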;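 note: 0% = enzyme with DMSO and 100% = DMSO wells lacking enzyme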
BODIPY interf = counter-screen for HGIII-sPLA2 inhibitors: 535nm fluorescence interference; shares compounds with HGIII-sPLA2 inh; BODIPY FL product fluorescence interference, QFRET; 2,000 compounds, 8.5% hits; inhibition, % at 12.2 µM;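 active = average inhibition above the solvent-only control mean plus 3 SD, cut at about 6% in these data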;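 note: 0% = DMSO with substrate plus product and 100% = DMSO with substrate alone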
535nm interf DR = 535nm optical interference dose response, HGIII-sPLA2 counter-screen | BODIPY FL product fluorescence interference, cell-free | shares compounds with HGIII-sPLA2 inh | 240 tested, under 10 active | IC50, µM;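 active = IC50 at or below 10 µM; inactive = IC50 above 10 µM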
* hit, by the source's call; / = no result given. Hits are enriched below; roughly 2.3% of the tested compounds scored in any of these assays.

SMILES	ARFGAP1 inhibitor	Calb FLC	HGIII-sPLA2 inh	ASAP1 GAP inh	SKKanGAS inh	hGIII sPLA2 conf	BODIPY interf	others
CCCN1CCS(=O)(=O)N(Cc2cn(CC(=O)OCC)nn2)C(C(=O)OC)C1 (stereo unspecified)	/	/	4	/	/	/	/
COC(=O)c1cc2c(c3c4cc(C)ccc4n(S(=O)(=O)c4ccc(OC)cc4)c13)C(=O)N(Cc1ccc(C(F)(F)F)cc1)C2	-5	/	8	-4	/	/	/
S=c1[nH]nc(Cc2cccc3ccccc23)o1	-8	-5	24*	2	6	14	3
Cc1nn(CC(=O)Nc2ccc(Cl)cn2)c(C)c1Br	3	-4	20*	-4	2	8	-4
c1ccc(Cc2cnc(N3CCN(Cc4csc5ccccc45)CC3)nc2)cc1	12	/	-15	-10	/	/	/
Cc1ccc(C)c(NC(=O)C2CCCN2S(=O)(=O)c2cccc3cccnc23)c1 (stereo unspecified)	/	/	-2	/	/	/	/
CCCOc1cccc(OCC(=O)Nc2nc3ccccc3[nH]2)c1	1	-4	25*	10	15	14	-3
COc1ccc(-c2c(C(=O)c3ccccc3)[nH]c(N)c2C(=O)c2ccc(Br)cc2)cc1OC	1	/	26*	7	/	20*	-2
COc1ccc(-n2c(SCC(=O)Nc3cccc4ccccc34)nnc2-c2ccco2)cc1	/	/	-13	/	/	/	/
CC(=O)N1CCN(c2ccc(N3CCN(C(C)=O)[C@@H](C)C3)c(C)c2)[C@H](C)C1	17	/	-1	2	/	/	/
O=C(NC(=S)NCCN1CCOCC1)c1ccc(Cl)cc1Cl	9	10	21*	1	-4	12	-7
COc1cc(C(=O)NNc2nc3cc4c(cc3s2)OCO4)cc(OC)c1OC	6	4	19*	-3	-4	18	-5
CN(C)c1ccc(NC(=O)c2cccc(C(=O)Nc3ccc(N(C)C)cc3)n2)cc1	-4	20	28*	9	-6	36*	-11	535nm interf DR=>122
N#CC1=C(N)Oc2c(ccc3cccnc23)C1c1ccccc1 (stereo unspecified)	-4	4	-17	2	13	/	/
Cc1sc2ncnc(N/N=C/c3ccc(O)cc3)c2c1C	-4	-14	-8	9	-2	/	/
CCN(CC)c1ccc(/C=N/NC(=S)NCc2ccccc2)c(O)c1	0	37	36*	16	64*	25*	11*
COc1ccccc1-n1c(N)c(C(N)=O)sc1=S	5	-2	4	5	3	/	/
Cc1ccc(NC(=O)Cn2cccc2C2=NC(c3ccccc3)CO2)cc1C (stereo unspecified)	9	-12	21*	10	1	-7	-13
Cc1onc(-c2ccccc2)c1C(=O)NC(=S)NNC(=O)c1cc(-c2ccc(F)cc2)n[nH]1	-4	0	29*	7	119*	41*	-16
CCn1c(-c2csc(C(C)C)c2)n[nH]c1=S	-4	-12	22*	5	-11	29*	2	535nm interf DR=>122
CSCCC(NC(=O)COc1ccccc1)C(=O)N(C)CC(=O)Nc1c(C)cccc1C (stereo unspecified)	1	-2	21*	14	-4	1	-17
COc1ccc(-c2c(C(=O)c3ccccc3)[nH]c(N)c2C(=O)c2ccccc2)cc1OC	2	/	20*	3	/	9	-8
O=C(NNc1nc2c(F)cccc2s1)c1cc(=O)c2ccccc2o1	6	-2	7	-2	29	/	/
CCCCNC(=O)C1C(c2ccc(C(F)(F)F)cc2)=Nc2ccccc2N1C(=O)c1ccc2nc(C)[nH]c2c1 (stereo unspecified)	6	/	-5	9	/	/	/
Cc1csc(NC(=O)c2ccc(Cl)cc2[N+](=O)[O-])n1	-8	4	-3	-4	1	/	/
SMILES	ARFGAP1 inhibitor	Calb FLC	HGIII-sPLA2 inh	ASAP1 GAP inh	SKKanGAS inh	hGIII sPLA2 conf	BODIPY interf	others
CCCOc1ccc(Br)cc1CSC(=N)N	-3	-29	35*	10	-8	18	-15
COc1ccccc1OCC(=O)Nc1ccc(C(=O)Nc2ccccc2C(=O)O)cc1	-10	/	-21	3	/	/	/
CCOc1cccc(/C=N/NC(=S)Nc2cc(S(=O)(=O)N3CCOCC3)ccc2N2CCOCC2)c1O	-6	-6	23*	4	22	33*	-16
CCOc1cc(CNc2ncc(-c3ccc(OC)cc3)n2C)ccc1O	-8	9	20*	-5	1	6	-17
CC1=C(C(=O)N2CCCCCC2)CC(CC(=O)NCc2cccc3ccccc23)C(=O)N1CCC1=CCCCC1 (stereo unspecified)	-7	/	-12	-2	/	/	/
CCCc1cnc(Nc2nc(C(N)Cc3ccc(C(F)(F)F)cc3)cs2)nc1 (stereo unspecified)	10	/	2	1	/	/	/
CCC(C)NC(=S)N(Cc1cc2cc(C)ccc2n2nnnc12)CC(C)(C)NC(C)C (stereo unspecified)	-5	-48	21*	-5	-3	6	-8
O=C(N/N=C/c1coc2ccccc2c1=O)c1cc(Br)ccc1O	7	5	22*	4	-2	13	1
O=C(Nc1ccc([N+](=O)[O-])cn1)c1cccnc1	-1	1	20*	11	3	5	-4
CC(C)CNC(=O)/C=C/c1cccs1	14	-1	22*	7	3	0	-2
C/C(CC(C)(C)C1CCCCC1)=N\NC(N)=S	-6	104*	20*	-7	-6	19*	-3
CC(C1CC2CCC1C2)n1c(COc2ccccc2F)nnc1SCC(N)=O (stereo unspecified)	-10	6	-18	3	6	/	/
CCOc1ccccc1/C=N/n1c(COc2ccccc2)n[nH]c1=S	-1	-13	23*	1	-2	19*	6.9*
CC(C)Oc1ccc(CSC(=N)N)cc1	17	-7	29*	-4	-7	-4	-8
CC(C)CNC(=O)OCc1cn(Cc2ccc(F)cc2F)nn1	/	/	4	/	/	/	/
O=C(NCc1ccco1)c1[nH]c(C(F)(F)F)nc1-c1ccccc1	-3	/	6	-9	/	/	/
COC(=O)C1CN(CCO)CCS(=O)(=O)N1Cc1cn(Cc2ccc(C)cc2)nn1 (stereo unspecified)	/	/	3	/	/	/	/
O=[N+]([O-])c1ccc(NN=Cc2cccc3ccccc23)cc1	4	/	8	12	/	/	/
O=C(N/N=C/c1cccc([N+](=O)[O-])c1)c1ccc(Br)cc1	10	-10	7	22	-1	/	/
CCCNC(=O)c1ccc(CN2CCc3ccccc3C2)cc1	-9	-2	5	0	4	/	/
